# Read-outs that look alike come from different tables or passages of the source.
# Legend:
# [1] = biological target: T1, rat α1β2γ2L type GABAA receptors expressed in Xenopus laevis oocytes (Rattus norvegicus, UniProt P62813+P63138); type: cell-based; conditions: 2 µM GABA; for Potentiation, steroids 1 and 6a directly compared on the same oocyte (Figure 4): 1 and 10 µM compound, 6 to 7 oocytes; for oocyte electrophysiology, ratio of currents in presence/absence of compound: ± SEM, N ≥ 4
# How it was run: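 Rat α1β2γ2L GABAA receptors expressed in Xenopus oocytes with whole-cell recording. Currents with test compound plus 2 µM GABA were expressed as a ratio to 2 µM GABA alone, with at least four oocytes per compound. Direct gating used 10 µM compound without GABA, given as a ratio to the 2 µM GABA current. In the within-oocyte comparison, 1 or 10 µM compound was co-applied with 2 µM GABA and averaged over 6–7 oocytes.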
# BALB/C mice = assay: Anesthesia; type: in vivo, mouse; conditions: tail vein injection
# tadpole [2] = conditions: read-out: Tadpole LRR EC50; ± SEM; cited from earlier work
# tadpole [3] = conditions: read-out: Tadpole LSR EC50; ± SEM; None = all animals had a swimming response at 10 µM of the test compound; cited from earlier work
# [4] = biological target: picrotoxin binding site on GABAA receptors; conditions: read-out: IC50, inhibition of [35S]-TBPS binding; ± SEM; cited from earlier work
# [5] = biological target: T1, rat α1β2γ2L type GABAA receptors expressed in Xenopus laevis oocytes; conditions: 2 µM GABA, ± SEM, cited from earlier work
# tadpole [6] = assay: Tadpole loss of righting reflex; type: in vivo; conditions: read-out: Tadpole LRR EC50; ± SEM, N = 10 or more animals at each of five or more concentrations
# tadpole [7] = assay: Tadpole loss of swimming reflex; type: in vivo; conditions: ± SEM, None = all animals had a swimming response at 10 µM of the test compound
compound,measurement,setting,value
"CC(=O)[C@H]1CC[C@H]2[C@@H]3CC[C@H]4C[C@H](O)CC[C@]4(C)[C@H]3C(=O)C[C@]12C [Compound 1, (3α,5α)-3-hydroxypregnane-11,20-dione]","Potentiation, steroids 1 and 6a directly compared on the same oocyte (Figure 4)",[1],potentiate to the same level
same,Anesthetic effect in mice,"BALB/C mice; 8 mg/kg, 22.5% 2-hydroxypropyl-β-cyclodextrin",very brief anesthesia
same,Onset of loss of righting reflex,"BALB/C mice; mice, 16 mg/kg",immediate loss of righting reflex
same,Recovery period from initial return of leg movement to righting and walking,"BALB/C mice; mice, 16 mg/kg",1 to 2 min
same,EC50,tadpole [2],1120 ± 140 nM
same,EC50,tadpole [3],5.48 ± 0.11 µM
"CC(=O)C1=CC[C@H]2[C@@H]3CC[C@H]4C[C@H](O)CC[C@]4(C)[C@H]3C(=O)C[C@]12C [Compound 2, (3α,5α)-3-hydroxypregn-16-ene-11,20-dione]",IC50,[4],2220 nM
same,"oocyte electrophysiology, ratio of currents in presence/absence of compound",[5]; 0.1 µM compound,0.94 ± 0.04
same,"oocyte electrophysiology, ratio of currents in presence/absence of compound",[5]; 1 µM compound,0.97 ± 0.05
same,"oocyte electrophysiology, ratio of currents in presence/absence of compound",[5]; 10 µM compound,1.87 ± 0.14
same,EC50,tadpole [2],> 10000 nM
"C[C@]12CC[C@@H](O)C[C@@H]1CC[C@@H]1[C@@H]2C(=O)C[C@]2(C)C(C=O)=CC[C@@H]12 [Compound 5a, (3α,5α)-3-Hydroxy-11-oxoandrost-16-ene-17-carboxaldehyde]",EC50,tadpole [6],~3 µM
same,Tadpole LSR EC50,tadpole [7],None
"C[C@]12CC[C@@H](O)C[C@@H]1CC[C@H]1[C@@H]3CC[C@H](C=O)[C@@]3(C)CC(=O)[C@@H]12 [Compound 5b, (3α,5α,17β)-3-Hydroxy-11-oxoandrostane-17-carboxaldehyde]",Tadpole LSR EC50,tadpole [7],None
"C[C@]12CC[C@@H](O)C[C@@H]1CC[C@@H]1[C@@H]2C(=O)C[C@]2(C)/C(=C\C#N)CC[C@@H]12 [Compound 6a, [3α,5α,17(20)Z]-3-Hydroxy-11-oxopregn-17(20)-ene-21-nitrile]","Potentiation, steroids 1 and 6a directly compared on the same oocyte (Figure 4)",[1],potentiate to the same level
same,Time to loss of movement and righting reflex (onset),"BALB/C mice; mice, 8 mg/kg",10 to 25 s
same,Onset of loss of righting reflex,"BALB/C mice; mice, 16 mg/kg",immediate loss of righting reflex
"C/C(C#N)=C1\CC[C@H]2[C@@H]3CC[C@H]4C[C@H](O)CC[C@]4(C)[C@H]3C(=O)C[C@]12C [Compound 6c, [3α,5α,17(20)Z]-3-Hydroxy-11-oxopregn-17(20)-ene-20-carbonitrile]",EC50,tadpole [7]; read-out: Tadpole LSR EC50,< 10 µM
"(3α,5α)-3-Hydroxy-11-oxopregnan-21-carbonitrile [Compound 5c]","oocyte electrophysiology, ratio of currents in presence/absence of compound",[1]; 0.1 µM compound,0.91 ± 0.03
same,"oocyte electrophysiology, ratio of currents in presence/absence of compound",[1]; 1 µM compound,1.13 ± 0.08
same,"oocyte electrophysiology, ratio of currents in presence/absence of compound",[1]; 10 µM compound,4.67 ± 0.14
same,EC50,tadpole [6],3.58 ± 1.59 µM
same,Tadpole LSR EC50,tadpole [7],None

# From paper PMC3794474 (Journal of medicinal chemistry, 2011)
